The results in this text go back to ChEMBL document CHEMBL4152203, “Antiproliferative hydrogen sulfide releasing evodiamine derivatives and their apoptosis inducing properties” (Eur J Med Chem, 2018).

Structures are written as SMILES. Active and inactive are the calls of the source. No cut-off for these calls is given here. Some results are limits rather than exact numbers.

The test system of assay [1] is HL-60. Put plainly: Induction of apoptosis in human HL60 cells assessed as increase in Bax level at 0.3 to 1.2 uM after 48 hrs by Western blot analysis. The class given is functional, cell-based. The method in brief: (§1)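 HL-60 treated in triplicate with 0.3, 0.6 or 1.2 μM compound; exposure is 72 h in the methods and 48 h in the legend. Lysates were run on 10% SDS-PAGE, transferred to nitrocellulose, blocked in 5% milk, and probed overnight at 4 °C with monoclonal antibodies (Bcl-2, Bax, cytochrome c, caspase-9/-3, p53, cyclin B1, cdc2). ECL detection; densitometry relative to GAPDH.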

Assay [2] concerns HL-60. Description: Induction of apoptosis in human HL60 cells assessed as early apoptotic cells at 1.2 uM after 48 hrs by Annexin V-FITC/propidium iodide staining-based flow cytometric analysis (reference value: 2.31%). The class given is functional.
Assay [3] has as its system HL-60. Put plainly: Induction of apoptosis in human HL60 cells assessed as early apoptotic cells at 0.3 uM after 48 hrs by Annexin V-FITC/propidium iodide staining-based flow cytometric analysis (reference value: 2.31%). The assay is classed as functional.
Assay [4] deals with HL-60. Put plainly: Induction of apoptosis in human HL60 cells assessed as decrease in cdc2 protein expression level at 0.3 to 1.2 uM after 48 hrs by Western blot analysis. The class given is functional, cell-based. The method in brief: as §1
The test system of a further assay is PBMC. Description: Antiproliferative activity against human PBMC cells after 72 hrs by MTT assay. The assay is classed as cell-based. The method in brief: (§2)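 Cells seeded and pre-incubated 24 h at 37 °C, 5% CO2, then exposed to compounds for 72 h. MTT (5 mg/mL stock) added for 4 h, formazan dissolved in DMSO for 10 min at room temperature, absorbance read at 570 nm. 0.1% DMSO as negative and 5-FU as positive reference. IC50 derived from inhibition ratios; mean ± SD of three independent experiments.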

The subject of another assay is SGC-7901. Description: Antiproliferative activity against human SGC7901 cells after 72 hrs by MTT assay. The following applies: SGC-7901, 72 h. The assay is classed as functional, cell-based. The method in brief:
as §2

In assay [5] the test system is HL-60. Description: Induction of mitochondrial membrane potential loss in human HL60 cells assessed as cell population with mitochondrial membrane potential collapse at 1.2 uM after 48 hrs by JC1 staining-based flow cytometry analysis (reference value: 7.65%). The class given is functional.
The subject of assay [6] is HL-60. Description: Induction of apoptosis in human HL60 cells assessed as morphological changes by measuring nuclear fragmentation at 0.3 to 1.2 uM after 48 hrs by Hoechst 33258 staining-based fluorescence microscopic analysis. The class given is functional, cell-based. The method in brief: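 HL-60 pre-incubated 24 h, then treated 48 h with 0, 0.3, 0.6 or 1.2 μM compound or vehicle. Cells were harvested, washed twice in PBS, stained with Hoechst 33258 (2 mg/mL in PBS) for 15 min at room temperature in darkness, washed, mounted and examined by fluorescence microscopy with a DAPI filter.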

The test system of assay [7] is HL-60. Put plainly: Induction of apoptosis in human HL60 cells assessed as viable cells at 0.3 uM after 48 hrs by Annexin V-FITC/propidium iodide staining-based flow cytometric analysis (reference value: 95.56%). The assay is classed as functional. As to conditions: HL-60, 48 h, read-out: Activity.
Assay [8] deals with HL-60. Put plainly: Induction of apoptosis in human HL60 cells assessed as early apoptotic cells at 1.2 uM after 48 hrs by Annexin V-FITC/propidium iodide staining-based flow cytometric analysis (reference value: 1.11%). The assay is classed as functional.
Assay [9] relates to HL-60. Description: Induction of apoptosis in human HL60 cells assessed as viable cells at 1.2 uM after 48 hrs by Annexin V-FITC/propidium iodide staining-based flow cytometric analysis (reference value: 95.56%). The class given is functional. The following applies: HL-60, 48 h, read-out: Activity.
Assay [10] has as its system HL-60. Description: Cell cycle arrest in human HL60 cells assessed as accumulation at G2/M phase at 0.6 uM after 48 hrs by propidium iodide/RNase A staining-based flow cytometric analysis (reference value: 10.19%). The class given is functional.
In assay [11] the test system is HL-60. Put plainly: Induction of apoptosis in human HL60 cells assessed as early apoptotic cells at 0.6 uM after 48 hrs by Annexin V-FITC/propidium iodide staining-based flow cytometric analysis (reference value: 2.31%). The assay is classed as functional.
The test system of assay [12] is HL-60. Description: Induction of mitochondrial membrane potential loss in human HL60 cells assessed as cell population with mitochondrial membrane potential collapse at 0.3 uM after 48 hrs by JC1 staining-based flow cytometry analysis (reference value: 7.65%). The class given is functional.

On to `CN1c2ccccc2C(=O)N2CCc3c(n(CCCCC(=O)OCCCCOc4ccc(-c5cc(=S)ss5)cc4)c4ccccc34)C21` (centres undefined), for which the outcome in the assay on HL-60 [1], in the assay on HL-60 [4] and with HL-60 [6] was Active. The Activity with HL-60 [2] is reported as 48.08%; in the assay on HL-60 [3], 6.74%; with HL-60 [5], 35.01%; in the assay on HL-60 [8], 12.6%; with HL-60 [10], 16.63%; with HL-60 [11], 19.5%. Besides, in the assay on HL-60 [12], the Activity was 13.33%. The concentration for half-maximal inhibition (IC50) was more than 100 µM with PBMC and more than 50 µM in the assay with SGC-7901. The viability at 0.3 µM in the assay on HL-60 [7] came out at 88.7%. Moreover, the viability at 1.2 µM with HL-60 [9] is 39.2%.
